ChEMBL document CHEMBL1146498, “Excisanin H, a novel cytotoxic 14,20-epoxy-ent-kaurene diterpenoid, and three new ent-kaurene diterpenoids from Rabdosia excisa” (J Nat Prod, 2004)
Converted amounts (≈) assume the structure as drawn.

Test system: P388
Test: Cytotoxicity against mouse P388 cells
Format: functional, cell-based
Outline: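 In vitro assay on P388 murine leukemia cells; cytotoxic activity expressed as IC50, reported in μg/mL.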

SMILES | IC50 [µg/mL]
C=C1C(=O)[C@@]23[C@H](O)C[C@@H]4[C@@](C)(CO)CCC[C@@]4(C)[C@@H]2C[C@H](O)[C@@H]1[C@H]3O [RABDOKUNMIN C] | 1.06 (≈ 3.02 µM)
C=C1C(=O)[C@@]23[C@H](O)C[C@@H]4C(C)(C)CC[C@H](O)[C@@]4(CO)[C@@H]2CC[C@@H]1[C@H]3O [KAMEBAKAURIN] | 0.82 (≈ 2.34 µM)
C=C1C(=O)[C@@]23[C@H](O)C[C@@H]4C(C)(C)CC[C@H](O)[C@@]4(CO)[C@@H]2C[C@H](O)[C@@H]1[C@H]3O [RABDOSERRIN B] | 1.01 (≈ 2.76 µM)
C=C1C(=O)[C@@]23[C@H](O)C[C@@H]4C(C)(C)CC[C@H](O)[C@@]4(C)[C@@H]2C[C@H](OC(C)=O)[C@@H]1[C@H]3O [EXCISANIN B] | 0.63 (≈ 1.61 µM)
C=C1C(=O)[C@@]23[C@H](O)C[C@@H]4[C@@](C)(CO)CC[C@H](O)[C@@]4(C)[C@@H]2CC[C@@H]1[C@H]3O | 0.92 (≈ 2.63 µM)
C=C1C(=O)[C@@]23[C@H](O)C[C@@H]4C(C)(C)CC[C@H](O)[C@@]4(COC(C)=O)[C@@H]2CC[C@@H]1[C@H]3O [HENRYIN] | 0.58 (≈ 1.48 µM)
C=C1C(=O)[C@@]23[C@H](O)C[C@@H]4C(C)(C)CC[C@H](O)[C@@]4(C)[C@@H]2CC[C@@H]1[C@H]3O [KAMEBANIN] | 0.69 (≈ 2.06 µM)
C=C1C(=O)[C@@]23[C@H](O)C[C@@H]4[C@@](C)(COC(C)=O)CC[C@H](O)[C@@]4(C)[C@@H]2CC[C@@H]1[C@H]3O | 0.72 (≈ 1.83 µM)
C=C1C(=O)[C@@]23[C@H](O)C[C@@H]4C(C)(C)CC[C@H](O)[C@@]4(C)[C@@H]2C[C@H](O)[C@@H]1[C@H]3O [EXCISANIN A] | 1.11 (≈ 3.17 µM)
C=C1C(=O)[C@@]23[C@H](O)C[C@@H]4C(C)(C)CCC[C@@]4(CO)[C@@H]2C[C@H](O)[C@@H]1[C@H]3O [EXCISANIN I] | 0.87 (≈ 2.48 µM)
C=C1C(=O)[C@@]23[C@H](O)C[C@@H]4[C@@](C)(CO)CCC[C@@]4(CO)[C@@H]2CC[C@@H]1[C@H]3O [EXCISANIN J] | 0.92 (≈ 2.63 µM)
C=C1C(=O)[C@]23[C@H](O)[C@H]1CC[C@H]2[C@@]12CO[C@@]3(O)C[C@@H]1C(C)(C)CC[C@@H]2O [MEGATHYRIN A] | 0.77 (≈ 2.21 µM)
C=C1C(=O)[C@]23[C@H](O)C[C@@H]4C(C)(C)CC[C@H](O)[C@]45CO[C@]2(O)[C@H]1CC[C@@H]53 [EXCISANIN H] | 0.96 (≈ 2.76 µM)
C=C1C(=O)[C@@]23[C@@H](CC[C@@H]1[C@H]2O)[C@@]12C(=O)O[C@@H]3C[C@@H]1C(C)(C)CC[C@@H]2O | 0.77 (≈ 2.22 µM)
